This is a sample that favours compounds with a hit; in the whole collection about 2.2% have one here.
MT stabilize HCS: microtubule stabilizers in HeLa cells; % tubulin-high responders, % at 10 µM; HeLa tubulin immunostaining HCS, 24 h; share of cells brighter than vehicle mean+2SD; 0.83% of 200,000 active;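 active means plate Z-score above 3 for both tubulin-high and condensed-nucleus cell shares, with cell loss under 80%, at 10 µM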;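 further: anti alpha tubulin signal scored within the nucleus-defined area of each cell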
IEC-6 tox: counter-screen for KLF5 inhibitors: cytotoxicity in IEC-6 cells; inhibition, % at 5 µM; 0.78% of 290,000 active; AID 1825; IEC-6 cytotoxicity, luminescence viability; in the data active means inhibition above about 22%
APP 5UTR inh: APP translation inhibition; SH-SY5Y APP 5'UTR-luciferase reporter, luminescence; inhibition, % at 2 µM; 0.82% of 190,000 active; AID 1285;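 active means inhibition above a set limit, derived from the sample mean plus 3 SD, cut at about 45% in these data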
b-catenin transl: modulators of beta-catenin nuclear translocation | HeLa beta-catenin nuclear translocation, immunofluorescence imaging | nuclear translocation activity, % at 5 µM | 0.3% of 190,000 active;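 active means nuclear translocation activity above 50% at 5 µM, with a well cell count of 50 or more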;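 further: per-cell ratio of nuclear to cytoplasmic median beta-catenin stain intensity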
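Read-out: Nuclear/cytoplasmic beta-catenin signal ratio, % activation | Assay system: Human HeLa cell line | Times: 24 h compound exposure at 37°C, 5% CO2 | Signal: Fluorescence imaging of beta-catenin antibody stain plus DAPI | Dosing: 5 µM primary, 0.02–20 µM confirmation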
BaF3 parental: parental Ba/F3 viability inhibition as JAK2V617F counter-screen. CellTiter-Glo ATP luminescence. inhibition, % at 5.6 µM. 1.1% of 220,000 active;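 active means inhibition above a per-campaign cutoff, the mean inhibition of all tested compounds plus 3 SD, cut at about 27% in these data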
Ba/F3 V617F tox: reduce viability of Ba/F3 cells dependent on JAK2V617F; AID 1446; 1.1% of 220,000 active; inhibition, % at 5.6 µM; Ba/F3 EpoR-JAK2V617F viability, ATP luminescence;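 active means inhibition above the campaign mean plus 3 SD over all tested compounds, cut at about 24% in these data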;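 further: cytokine-independent growth of Ba/F3 cells driven by EpoR plus mutant JAK2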
A number is an active result; . = inactive; / = no result given.

SMILES | MT stabilize HCS | IEC-6 tox | APP 5UTR inh | b-catenin transl | BaF3 parental | Ba/F3 V617F tox
CC(C)n1cc(/C=C2/NC(=O)N(c3cccc(Cl)c3)C2=O)c2ccccc21 | . | . | . | . | . | .
O=C(NCc1n[nH]c(=S)n1-c1cccc(C(F)(F)F)c1)c1ccco1 | / | . | / | / | / | /
COc1ccc(NC(=O)c2nc(C)c(C3(C)CC(c4cccnc4)=NO3)s2)cc1 (centres undefined) | / | / | / | 76 | / | /
Fc1cc(F)c(C2SCCN2C(=S)Nc2cccc(C(F)(F)F)c2)c(F)c1 (centres undefined) | / | . | / | . | . | .
O=C(COc1ccc(S(=O)(=O)N2CCCCC2)cc1Cl)N1CCOCC1 | / | . | / | / | / | /
CCc1ccccc1NC(=O)COC(=O)c1cccs1 | / | . | / | / | / | /
COC(=O)c1[nH]c2c(c1C)C(=O)CC(c1ccc(OC)c(OC)c1)C2 (centres undefined) | / | . | / | / | / | /
COc1ccc(Cc2nnc(NC(=O)c3ccc(OC)c(OC)c3)s2)cc1 | / | . | / | / | / | /
CCOc1ccc(N(CC(=O)NCc2ccccc2C)S(C)(=O)=O)cc1 | / | . | / | / | / | /
CCOCCOC(=O)c1[nH]c2c(c1C)C(=O)CC(c1cc(OC)c(OC)c(OC)c1)C2 (centres undefined) | / | . | / | / | / | /
O=C(CCl)Nc1cccc(S(=O)(=O)N2CCCCCC2)c1 | 13 | . | . | . | . | .
O=C(N/N=C\c1cc(Cl)ccc1O)c1ccc(S(=O)(=O)N2CCCCC2)cc1 | . | . | 73 | . | . | .
CCc1c(C)c(C#N)c2nc3ccccc3n2c1N(C)C | . | . | . | . | . | .
COc1ccc2c(Cl)c(C(=O)N/N=C/c3c(C)[nH]c4ccccc34)sc2c1 | 22 | . | . | 78 | . | .
O=Cc1ccc(Sc2nnc(-c3ccccc3)o2)c([N+](=O)[O-])c1 | . | . | . | / | . | .
CC(CCCC(C)(C)O)NC(=O)c1cc(COc2ccc3ncccc3c2)on1 (centres undefined) | . | . | . | . | 44 | .
CCc1cn([C@H]2C[C@H](O)[C@@H](CO)O2)c(=O)[nH]c1=O | . | . | . | . | . | .
COc1ccc(N2CCN(c3oc(Cc4ccccc4)nc3C#N)CC2)cc1 | 29 | . | . | . | . | .
COc1cccc(/C=N/NC(=O)c2[nH]c(C)c(C(=O)N/N=C/c3cccc(OC)c3)c2C)c1 | . | . | . | . | . | .
CCOc1ccc(NC(=O)/C=C/c2ccccc2)c([N+](=O)[O-])c1 | 24.2 | . | . | . | . | .
COc1cc(NCCCC(C)N)c2ncccc2c1 (centres undefined) | . | . | . | / | 35.8 | 40.7
Cc1ccc2cc(CN(CC3CCCO3)C(=S)Nc3ccccc3)c(=O)[nH]c2c1C (centres undefined) | . | . | 53 | . | . | .
CN(Cc1ccccc1)C(=O)c1[nH]cnc1C(=O)N[C@@H](Cc1ccccc1)C(=O)OC(C)(C)C | / | . | / | / | / | /
CN(C)c1cc[n+](CC(=O)c2ccc(-c3ccccc3)cc2)cc1 | . | . | . | . | 68 | 99
CCC(CC)C1C(C#N)=C(N)Oc2n[nH]c(C)c21 (centres undefined) | . | . | . | . | 92 | .
SMILES | MT stabilize HCS | IEC-6 tox | APP 5UTR inh | b-catenin transl | BaF3 parental | Ba/F3 V617F tox
CCOc1ccccc1CN(CCc1ccc2c(c1)OCO2)Cc1ccccn1 | . | . | . | . | . | .
CCC1=[N+](C)c2cccc3cccc(c23)N1C | . | . | . | . | 41 | 37
COc1cc(C2CC(=O)c3cnc(N4CCN(Cc5ccccc5)CC4)nc3C2)cc(OC)c1OC (centres undefined) | 43 | . | . | 83 | . | .
CC(=O)Nc1cccc(C(=O)/C=C/c2ccc(/C=C/C(=O)c3cccc(NC(C)=O)c3)cc2)c1 | . | . | 92 | . | . | .
CN(C)c1cc[n+](CC(=O)c2ccc(Br)cc2)cc1 | . | . | . | . | 56 | 51
COc1ccc(Cl)cc1S(=O)(=O)n1cnc2ccccc21 | 26 | . | . | . | . | .
Cc1nn(C(C)C(=O)NC2CCCCC2)c(=O)c2nn(-c3ccccc3)c(C)c12 (centres undefined) | / | . | / | / | / | /
COc1ccc(C2C(C#N)=C(N)Oc3cc(O)ccc32)cc1OC (centres undefined) | . | . | . | . | . | .
CCOC(=O)C1=C(C)OC(N)=C(C#N)C1c1cc(OC)c2c(c1)OCO2 (centres undefined) | . | . | . | . | . | .
C=C(C)CSc1nc2sc3c(c2c(=O)n1C1CCCCC1)CCN(C)C3 | / | . | / | . | 54 | 51
O=C(O)c1ccc(CNC(=O)c2ccc3c(c2)C(=O)N(Cc2cccnc2)C3=O)cc1 | / | . | / | / | / | /
Cc1ccc(S(=O)(=O)ON2C(=O)c3ccccc3C2=O)c(C)c1 | . | . | 56 | . | . | .
Cc1ccccc1NC(=O)C1CC(=O)OC12CCOC(C)(C)C2 (centres undefined) | . | . | . | . | . | .
O=C(COC(=O)c1ccc(NS(=O)(=O)c2cccs2)cc1)NCc1ccco1 | / | . | / | 110.8 | . | .
COc1ccc(C(=O)Nc2sc3c(c2C#N)CCN(C(C)=O)C3)cc1 | 14 | . | . | 60 | . | .
Cc1ccc2c(c1)Oc1ccc(NC(=O)CCl)cc1C(=O)N2 | . | . | 53 | . | 83 | 85
COc1ccc2[nH]c(C)c(CCN(Cc3cccs3)C(=S)Nc3ccc(F)cc3)c2c1 | . | . | . | . | 49.8 | 45.5
O=c1[nH]c(COc2ccc(Cl)cc2Br)nc2ccccc12 | / | . | / | / | / | /
O=C(O)c1cc(NC(=O)c2cccc(C(=O)Nc3cc(C(=O)O)cc(C(=O)O)c3)c2)cc(C(=O)O)c1 | / | . | / | / | / | /
C[n+]1ccccc1/C=C1\Sc2ccccc2N1CCO | / | . | / | / | / | /
CCOc1ccc(N=Nc2ccc(O)c3ncccc23)cc1 | / | . | / | / | / | /
COc1cc(C2C(C#N)=C(N)Oc3cc4c(cc32)OCO4)cc(OC)c1OC (centres undefined) | . | 85 | 93 | 51 | 89 | 93
CN(C)c1ccc(/C=N/n2c(C3CCCCC3)n[nH]c2=S)cc1 | / | . | / | / | / | /
CNC(=S)N(CCCn1ccnc1)Cc1c(F)cccc1Cl | / | . | / | / | / | /
CC[n+]1c(/C=C/N(C)c2ccccc2)oc2ccc(F)cc21 | . | . | . | . | 72 | 79
COC(=O)c1ccc(COc2cccc3c2OC(C)(C)C3)cc1 | / | . | / | / | / | /
CCNc1oc(-c2ccc(OC)cc2)nc1S(=O)(=O)c1ccc(Br)cc1 | . | . | 49 | . | . | .
Cc1ccc(Cn2c(CCCO)nc3ccccc32)cc1 | / | . | / | / | / | /
O=C(c1ccc(Cl)cc1)C(CN1CCCC1)c1ccccc1 (centres undefined) | / | . | / | / | / | /
O=C(N/N=C/c1ccc2c(c1)OCO2)c1sc2cccc(Cl)c2c1Cl | 22 | . | . | . | . | .

Source: PubChem (several laboratories)
